Columns and labels:
PANC-1 = assay: Antiproliferative activity against human PANC1 cells after 72 hrs by MTT assay; format: functional, cell-based; conditions: PANC-1, 72 h
Method in brief: (§1)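 Cells grown in DMEM with 10% FBS and 1% penicillin-streptomycin at 37 °C, 5% CO2. Seeded at 4,000 to 5,000 cells/well, cultured one day, then exposed to compounds for 72 h at 1.25 to 40 μmol/L, five replicates per concentration. MTT absorbance read at 570 nm. IC50 from five-point dose-response curves; mean of at least three separate experiments.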

Focal adhesion kinase 1 = Focal adhesion kinase 1 (Homo sapiens, UniProt Q05397); assay: Inhibition of recombinant full length GST-tagged human FAK expressed in baculovirus expression system at 100 nM relative to control
Focal adhesion kinase 1, sequence (Q05397 2-1052 limits assumed): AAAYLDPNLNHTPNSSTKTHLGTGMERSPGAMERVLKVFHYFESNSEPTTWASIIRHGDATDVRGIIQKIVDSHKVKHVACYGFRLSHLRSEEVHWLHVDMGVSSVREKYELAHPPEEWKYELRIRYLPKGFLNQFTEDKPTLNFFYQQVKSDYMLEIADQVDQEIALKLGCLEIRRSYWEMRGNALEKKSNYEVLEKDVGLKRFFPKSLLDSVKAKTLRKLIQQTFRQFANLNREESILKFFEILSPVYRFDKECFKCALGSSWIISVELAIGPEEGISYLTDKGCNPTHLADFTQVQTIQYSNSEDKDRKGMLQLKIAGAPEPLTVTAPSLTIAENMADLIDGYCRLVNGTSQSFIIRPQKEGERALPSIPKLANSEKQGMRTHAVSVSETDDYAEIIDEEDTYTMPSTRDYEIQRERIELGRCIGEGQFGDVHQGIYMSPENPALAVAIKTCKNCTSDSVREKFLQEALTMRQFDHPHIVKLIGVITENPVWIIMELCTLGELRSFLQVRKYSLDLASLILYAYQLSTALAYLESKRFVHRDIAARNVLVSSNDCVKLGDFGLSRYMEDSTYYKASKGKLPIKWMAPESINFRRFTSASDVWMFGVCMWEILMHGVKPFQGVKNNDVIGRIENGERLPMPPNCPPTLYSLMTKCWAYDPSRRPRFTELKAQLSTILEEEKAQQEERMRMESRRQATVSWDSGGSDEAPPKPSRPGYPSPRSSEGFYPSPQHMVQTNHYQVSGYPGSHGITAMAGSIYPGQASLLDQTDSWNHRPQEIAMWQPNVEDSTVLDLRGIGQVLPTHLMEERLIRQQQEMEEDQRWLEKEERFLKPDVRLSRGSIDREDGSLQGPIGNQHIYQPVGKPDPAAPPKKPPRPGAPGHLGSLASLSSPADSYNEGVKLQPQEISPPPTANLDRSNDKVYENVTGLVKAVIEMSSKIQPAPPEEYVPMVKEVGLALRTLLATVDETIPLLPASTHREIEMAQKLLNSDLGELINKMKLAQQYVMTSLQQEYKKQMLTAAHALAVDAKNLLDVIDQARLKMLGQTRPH
Method in brief: (§2)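 SelectScreen biochemical kinase profiling service; percent inhibition of each kinase at a single compound concentration of 100 nM.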

ASPC1 [1] = assay: Antiproliferative activity against human Aspc-1 cells assessed as cell viability at 0.5 uM after 48 hrs by MTT assay (reference value: 98.1%); format: functional; conditions: ASPC1, 48 h, read-out: Activity
ASPC1 [2] = assay: Induction of apoptosis in human Aspc-1 cells assessed as early apoptotic cells at 2.5 uM after 72 hrs by Annexin V-FITC/propidium iodide staining-based flow cytometry (reference value: 0%); format: functional
Method in brief: (§3)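 AsPC-1 cells (3 to 5×10^5 per well) were treated with DMSO solvent control or compound for 72 h in medium with 5% FBS. Cells were then stained with Annexin V-FITC and propidium iodide and analysed by flow cytometry. One representative experiment shown.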

ASPC1 [3] = assay: Antiproliferative activity against human Aspc-1 cells assessed as cell viability at 8 uM after 48 hrs by MTT assay (reference value: 98.1%); format: functional; conditions: ASPC1, 48 h, read-out: Activity
ASPC1 [4] = assay: Cell cycle arrest in human Aspc-1 cells assessed as accumulation at G2/M phase at 1 uM after 72 hrs by propidium iodide staining-based flow cytometry (reference value: 0.89%); format: functional
ASPC1 [5] = assay: Induction of apoptosis in human Aspc-1 cells assessed as late apoptotic cells at 5 uM after 72 hrs by Annexin V-FITC/propidium iodide staining-based flow cytometry (reference value: 0%); format: functional; method in brief: as §3
[6] = Antiproliferative activity against human HPDE6c7 cells after 72 hrs by MTT assay; format: cell-based; conditions: HPDE6c7, 72 h; method in brief: as §1
[7] = target: Protein-tyrosine kinase 2-beta (Homo sapiens) (UniProt Q14289); assay: Inhibition of recombinant full length GST-tagged human PYK2 cytoplasmic domain expressed in baculovirus expression system at 100 nM relative to control; method in brief: as §2
Protein-tyrosine kinase 2-beta (Homo sapiens), sequence (Q14289 whole entry, looked up, the tested form may be a part): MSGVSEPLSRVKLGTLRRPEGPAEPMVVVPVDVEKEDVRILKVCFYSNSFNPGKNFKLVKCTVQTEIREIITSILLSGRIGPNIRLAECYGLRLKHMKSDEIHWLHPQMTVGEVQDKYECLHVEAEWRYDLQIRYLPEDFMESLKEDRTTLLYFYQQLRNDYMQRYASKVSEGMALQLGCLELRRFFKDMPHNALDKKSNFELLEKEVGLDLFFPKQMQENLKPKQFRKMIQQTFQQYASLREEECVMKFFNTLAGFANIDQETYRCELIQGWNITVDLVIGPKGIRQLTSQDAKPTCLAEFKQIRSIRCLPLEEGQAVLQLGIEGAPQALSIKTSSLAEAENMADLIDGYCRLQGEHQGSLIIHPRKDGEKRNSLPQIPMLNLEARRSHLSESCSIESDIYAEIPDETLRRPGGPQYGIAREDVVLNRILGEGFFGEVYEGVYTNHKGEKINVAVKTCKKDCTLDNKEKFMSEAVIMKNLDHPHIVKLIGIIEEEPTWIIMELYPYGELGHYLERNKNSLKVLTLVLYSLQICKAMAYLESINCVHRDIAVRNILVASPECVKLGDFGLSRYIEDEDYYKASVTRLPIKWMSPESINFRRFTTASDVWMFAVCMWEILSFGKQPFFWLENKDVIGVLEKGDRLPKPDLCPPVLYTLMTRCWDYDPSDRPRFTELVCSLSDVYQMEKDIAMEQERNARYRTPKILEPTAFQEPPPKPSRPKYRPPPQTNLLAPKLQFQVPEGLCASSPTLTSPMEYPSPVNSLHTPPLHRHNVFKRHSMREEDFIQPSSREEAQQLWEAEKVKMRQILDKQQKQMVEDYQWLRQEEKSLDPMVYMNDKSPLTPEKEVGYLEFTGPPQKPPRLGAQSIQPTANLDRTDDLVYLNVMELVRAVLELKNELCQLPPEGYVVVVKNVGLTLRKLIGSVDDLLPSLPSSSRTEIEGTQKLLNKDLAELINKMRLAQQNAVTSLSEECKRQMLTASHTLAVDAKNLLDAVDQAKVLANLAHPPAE

[8] = target: T1, Aurora kinase A (Homo sapiens) (UniProt O14965); assay: Inhibition of recombinant full length His-tagged human Aurora A expressed in baculovirus expression system at 100 nM relative to control
T1 sequence (whole entry): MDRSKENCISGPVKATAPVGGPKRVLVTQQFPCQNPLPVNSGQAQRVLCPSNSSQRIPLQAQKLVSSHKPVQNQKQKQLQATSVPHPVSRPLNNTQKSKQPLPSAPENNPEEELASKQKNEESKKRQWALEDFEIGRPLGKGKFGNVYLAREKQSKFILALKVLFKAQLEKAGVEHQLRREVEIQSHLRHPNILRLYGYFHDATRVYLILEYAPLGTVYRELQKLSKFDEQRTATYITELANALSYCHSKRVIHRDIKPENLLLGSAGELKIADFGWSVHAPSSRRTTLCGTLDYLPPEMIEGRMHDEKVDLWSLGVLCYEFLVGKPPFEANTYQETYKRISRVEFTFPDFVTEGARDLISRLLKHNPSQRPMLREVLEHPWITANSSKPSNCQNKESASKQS
Method in brief: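 Percent inhibition of kinase activity at a single 100 nM test concentration, from an outsourced biochemical profiling screen.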

ASPC1 [9] = assay: Cell cycle arrest in human Aspc-1 cells assessed as accumulation at G0/G1 phase at 5 uM after 72 hrs by propidium iodide staining-based flow cytometry (reference value: 39.41%); format: functional
BXPC-3 = assay: Antiproliferative activity against human BxPC3 cells after 72 hrs by MTT assay; format: functional, cell-based; conditions: BXPC-3, 72 h; method in brief: as §1
[10] = target: Tyrosine-protein kinase receptor UFO (Homo sapiens) (UniProt P30530); assay: Inhibition of GST-tagged human AXL (473 end residues) at 100 nM relative to control; method in brief: as §2
Tyrosine-protein kinase receptor UFO (Homo sapiens), sequence (P30530 whole entry): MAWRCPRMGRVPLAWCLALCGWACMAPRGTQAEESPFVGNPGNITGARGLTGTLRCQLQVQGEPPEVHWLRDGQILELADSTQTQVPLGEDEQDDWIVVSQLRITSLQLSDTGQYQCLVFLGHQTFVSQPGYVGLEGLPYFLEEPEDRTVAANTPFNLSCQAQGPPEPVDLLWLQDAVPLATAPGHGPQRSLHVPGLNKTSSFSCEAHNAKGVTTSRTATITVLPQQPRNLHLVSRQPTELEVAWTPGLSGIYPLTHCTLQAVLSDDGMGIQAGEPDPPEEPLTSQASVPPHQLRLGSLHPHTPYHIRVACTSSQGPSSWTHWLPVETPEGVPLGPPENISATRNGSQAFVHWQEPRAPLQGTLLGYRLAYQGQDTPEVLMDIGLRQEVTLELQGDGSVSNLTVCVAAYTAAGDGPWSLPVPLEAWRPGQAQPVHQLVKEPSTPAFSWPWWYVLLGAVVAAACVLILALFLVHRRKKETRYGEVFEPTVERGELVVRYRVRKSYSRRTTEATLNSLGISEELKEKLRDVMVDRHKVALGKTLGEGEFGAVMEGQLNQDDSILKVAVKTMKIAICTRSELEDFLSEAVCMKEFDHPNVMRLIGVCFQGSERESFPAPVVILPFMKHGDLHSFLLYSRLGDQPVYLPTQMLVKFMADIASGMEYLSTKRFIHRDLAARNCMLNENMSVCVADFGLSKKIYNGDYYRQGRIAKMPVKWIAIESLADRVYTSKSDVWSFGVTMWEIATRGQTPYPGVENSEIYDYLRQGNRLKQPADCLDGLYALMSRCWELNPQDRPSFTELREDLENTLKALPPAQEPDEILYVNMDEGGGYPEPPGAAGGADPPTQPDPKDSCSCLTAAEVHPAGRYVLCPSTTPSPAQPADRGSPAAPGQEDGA

For `CCOP(=O)(CCCOc1ccc(Nc2ncc([N+](=O)[O-])c(Nc3ccccc3C(=O)NC)n2)cc1)N1CCOCC1` (stereo not drawn), the IC50 (PANC-1) was greater than 40 µM, the inhibition (Focal adhesion kinase 1) was 92% and the viability at 0.5 µM (ASPC1 [1]) was 97.4%. The Activity (ASPC1 [2]) was 21%, the viability at 8 µM (ASPC1 [3]) was 30.2% and the Activity (ASPC1 [4]) was 13%. For the same compound, the Activity (ASPC1 [5]) was 40.3%, the IC50 [6] was greater than 20 µM and the inhibition [7] was 71%. It also gave an inhibition [8] of 48%, an Activity (ASPC1 [9]) of 40.06% and an IC50 (BXPC-3) of 0.57 µM. The inhibition [10] was 60%.

— ChEMBL document CHEMBL4177662, “Phosphamide-containing diphenylpyrimidine analogues (PA-DPPYs) as potent focal adhesion kinase (FAK) inhibitors with enhanced activity against pancreatic cancer cell lines” (Bioorg Med Chem, 2017)
